In ChEMBL document CHEMBL1156360, “New phenylpropanoid esters of sucrose from Polygonum lapathifolium” (J Nat Prod, 2001):

Key:
Type in all cases: cell-based
[1] = Cytotoxicity against human Raji cells assessed as cell viability at 100 molar ratio by Trypan blue method; conditions: read-out: Activity
Method in brief: (§1)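 Raji cells (1×10^6/mL) given n-butyric acid (4 mmol), TPA (32 pmol = 20 ng per mL, in DMSO) and test compound in DMSO, then held at 37 °C for 48 h. Dose is the mol ratio of compound to TPA. Viability of the treated cells was scored by Trypan Blue staining.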

[2] = tested on: Raji; assay: Inhibition of 12-O-tetradecanoylphorbol-13-acetate-induced EBV-early antigen activation in human Raji cells at 100 molar ratio relative to TPA; set-up: scale not given: the % may be the effect or the level left; conditions: human gammaherpesvirus 4
Method in brief: (§2)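 Raji cells (virus nonproducer, 1×10^6/mL) were cultured 48 h at 37 °C in 1 mL medium with n-butyric acid (4 mmol), TPA inducer (32 pmol = 20 ng in DMSO) and compound in DMSO. Dose is the mol ratio to TPA. EA-positive cells on smears were found by indirect immunofluorescence using NPC patient serum. Triplicate assays; induction is given relative to the butyric acid + TPA control (100%).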

[3] = Cytotoxicity against human Raji cells assessed as cell viability at 1000 molar ratio by Trypan blue method; conditions: read-out: Activity; method in brief: as §1
[4] = tested on: Raji; assay: Inhibition of 12-O-tetradecanoylphorbol-13-acetate-induced EBV-early antigen activation in human Raji cells at 10 molar ratio relative to TPA; set-up: scale not given: the % may be the effect or the level left; conditions: human gammaherpesvirus 4; method in brief: as §2
[5] = tested on: Raji; assay: Inhibition of 12-O-tetradecanoylphorbol-13-acetate-induced EBV-early antigen activation in human Raji cells at 500 molar ratio relative to TPA; set-up: scale not given: the % may be the effect or the level left; conditions: human gammaherpesvirus 4; method in brief: as §2
[6] = tested on: Raji; assay: Inhibition of 12-O-tetradecanoylphorbol-13-acetate-induced EBV-early antigen activation in human Raji cells at 1000 molar ratio relative to TPA; set-up: scale not given: the % may be the effect or the level left; conditions: human gammaherpesvirus 4; method in brief: as §2
[7] = Cytotoxicity against human Raji cells assessed as cell viability at 10 molar ratio by Trypan blue method; conditions: read-out: Activity; method in brief: as §1
[8] = Cytotoxicity against human Raji cells assessed as cell viability at 500 molar ratio by Trypan blue method; conditions: read-out: Activity; method in brief: as §1

Structure (SMILES): CC[C@H](CC[C@@H](C)[C@H]1CC[C@H]2[C@@H]3C(=O)C=C4C[C@@H](O)CC[C@]4(C)[C@H]3CC[C@]12C)C(C)C
- viability at 100 molar ratio [1]: > 80%
- Activity [2]: 71.5%
- viability at 1000 molar ratio [3]: 60%
- Activity [4]: 100%
- Activity [5]: 42.8%
- Activity [6]: 11.5%
- viability at 10 molar ratio [7]: > 80%
- viability at 500 molar ratio [8]: > 80%

Structure (SMILES): Oc1cc(O)c2c(c1)O[C@@H](c1ccc(O)c(O)c1)[C@H](O)C2 [(-)-CATECHIN]
- viability at 100 molar ratio [1]: > 80%
- Activity [2]: 75.8%
- viability at 1000 molar ratio [3]: 70%
- Activity [4]: 100%
- Activity [5]: 41.3%
- Activity [6]: 11.3%
- viability at 10 molar ratio [7]: > 80%
- viability at 500 molar ratio [8]: > 80%

Structure (SMILES): O=C(/C=C/c1ccc(O)cc1)OC[C@H]1O[C@@](COC(=O)/C=C/c2ccc(O)cc2)(O[C@H]2O[C@H](CO)[C@@H](O)[C@H](O)[C@H]2O)[C@@H](OC(=O)/C=C/c2ccc(O)cc2)[C@@H]1O [HYDROPIPEROSIDE]
- viability at 100 molar ratio [1]: > 80%
- Activity [2]: 71.5%
- viability at 1000 molar ratio [3]: 70%
- Activity [4]: 100%
- Activity [5]: 39.6%
- Activity [6]: 10.6%
- viability at 10 molar ratio [7]: > 80%
- viability at 500 molar ratio [8]: > 80%

Structure (SMILES): COc1cc(/C=C/C(=O)OC[C@H]2O[C@H](O[C@]3(COC(=O)/C=C/c4ccc(O)c(OC)c4)O[C@H](COC(=O)/C=C/c4ccc(O)cc4)[C@@H](O)[C@@H]3OC(=O)/C=C/c3ccc(O)cc3)[C@H](O)[C@@H](O)[C@@H]2O)ccc1O [LAPATHOSIDE A]
- viability at 100 molar ratio [1]: > 80%
- Activity [2]: 70.9%
- viability at 1000 molar ratio [3]: 70%
- Activity [4]: 95%
- Activity [5]: 37.2%
- Activity [6]: 10%
- viability at 10 molar ratio [7]: > 80%
- viability at 500 molar ratio [8]: > 80%

Structure (SMILES): COc1cc(/C=C/C(=O)OC[C@H]2O[C@@](COC(=O)/C=C/c3ccc(O)c(OC)c3)(O[C@H]3O[C@H](COC(=O)/C=C/c4ccc(O)c(OC)c4)[C@@H](O)[C@H](O)[C@H]3O)[C@@H](OC(=O)/C=C/c3ccc(O)cc3)[C@@H]2O)ccc1O [LAPATHOSIDE B]
- viability at 100 molar ratio [1]: > 80%
- Activity [2]: 77.9%
- viability at 1000 molar ratio [3]: 60%
- Activity [4]: 100%
- Activity [5]: 51.6%
- Activity [6]: 26.8%
- viability at 10 molar ratio [7]: > 80%
- viability at 500 molar ratio [8]: > 80%

Structure (SMILES): COc1cc(/C=C/C(=O)OC[C@H]2O[C@H](O[C@]3(CO)O[C@H](COC(=O)/C=C/c4ccc(O)cc4)[C@@H](O)[C@@H]3OC(=O)/C=C/c3ccc(O)cc3)[C@H](O)[C@@H](O)[C@@H]2O)ccc1O [LAPATHOSIDE C]
- viability at 100 molar ratio [1]: > 80%
- Activity [2]: 83.5%
- viability at 1000 molar ratio [3]: 70%
- Activity [4]: 100%
- Activity [5]: 59%
- Activity [6]: 33.6%
- viability at 10 molar ratio [7]: > 80%
- viability at 500 molar ratio [8]: > 80%

Structure (SMILES): O=C(/C=C/c1ccc(O)cc1)OC[C@H]1O[C@@](CO)(O[C@H]2O[C@H](CO)[C@@H](O)[C@H](O)[C@H]2O)[C@@H](OC(=O)/C=C/c2ccc(O)cc2)[C@@H]1O [LAPATHOSIDE D]
- viability at 100 molar ratio [1]: > 80%
- Activity [2]: 71.4%
- viability at 1000 molar ratio [3]: 70%
- Activity [4]: 100%
- Activity [5]: 38.3%
- Activity [6]: 10.5%
- viability at 10 molar ratio [7]: > 80%
- viability at 500 molar ratio [8]: > 80%

Structure (SMILES): COC(=O)/C=C/c1ccc(O)cc1 [METHYL P-HYDROXYCINNAMATE]
- viability at 100 molar ratio [1]: > 80%
- Activity [2]: 77.5%
- viability at 1000 molar ratio [3]: 70%
- Activity [4]: 100%
- Activity [5]: 42.6%
- Activity [6]: 15.7%
- viability at 10 molar ratio [7]: > 80%
- viability at 500 molar ratio [8]: > 80%

Structure (SMILES): CC[C@H](CC[C@@H](C)[C@H]1CC[C@H]2[C@@H]3CC=C4C[C@@H](O[C@@H]5O[C@H](CO)[C@@H](O)[C@H](O)[C@H]5O)CC[C@]4(C)[C@H]3CC[C@]12C)C(C)C [SITOGLUSIDE]
- viability at 100 molar ratio [1]: > 80%
- Activity [2]: 73.9%
- viability at 1000 molar ratio [3]: 60%
- Activity [4]: 100%
- Activity [5]: 45.7%
- Activity [6]: 14.8%
- viability at 10 molar ratio [7]: > 80%
- viability at 500 molar ratio [8]: > 80%

Structure (SMILES): COc1cc(/C=C/C(=O)OC[C@H]2O[C@H](O[C@]3(COC(=O)/C=C/c4ccc(O)cc4)O[C@H](COC(=O)/C=C/c4ccc(O)cc4)[C@@H](O)[C@@H]3OC(=O)/C=C/c3ccc(O)cc3)[C@H](O)[C@@H](O)[C@@H]2O)ccc1O [VANICOSIDE B]
- viability at 100 molar ratio [1]: > 80%
- Activity [2]: 70%
- viability at 1000 molar ratio [3]: 70%
- Activity [4]: 100%
- Activity [5]: 40.9%
- Activity [6]: 11.8%
- viability at 10 molar ratio [7]: > 80%
- viability at 500 molar ratio [8]: > 80%
